Legend:
[1] = molecular target: T1, Ribonucleoside-diphosphate reductase subunit alpha (Mycobacterium tuberculosis, UniProt P9WH75); assay: Displacement of Dansyl-Gly-Ser-Gly-Glu-Asp-Asp-Asp-Trp-Asp-Phe from C-terminal R1 subunit of Mycobacterium tuberculosis ribonucleotide reductase by fluorescence polarization assay
T1 sequence (P9WH75 whole entry): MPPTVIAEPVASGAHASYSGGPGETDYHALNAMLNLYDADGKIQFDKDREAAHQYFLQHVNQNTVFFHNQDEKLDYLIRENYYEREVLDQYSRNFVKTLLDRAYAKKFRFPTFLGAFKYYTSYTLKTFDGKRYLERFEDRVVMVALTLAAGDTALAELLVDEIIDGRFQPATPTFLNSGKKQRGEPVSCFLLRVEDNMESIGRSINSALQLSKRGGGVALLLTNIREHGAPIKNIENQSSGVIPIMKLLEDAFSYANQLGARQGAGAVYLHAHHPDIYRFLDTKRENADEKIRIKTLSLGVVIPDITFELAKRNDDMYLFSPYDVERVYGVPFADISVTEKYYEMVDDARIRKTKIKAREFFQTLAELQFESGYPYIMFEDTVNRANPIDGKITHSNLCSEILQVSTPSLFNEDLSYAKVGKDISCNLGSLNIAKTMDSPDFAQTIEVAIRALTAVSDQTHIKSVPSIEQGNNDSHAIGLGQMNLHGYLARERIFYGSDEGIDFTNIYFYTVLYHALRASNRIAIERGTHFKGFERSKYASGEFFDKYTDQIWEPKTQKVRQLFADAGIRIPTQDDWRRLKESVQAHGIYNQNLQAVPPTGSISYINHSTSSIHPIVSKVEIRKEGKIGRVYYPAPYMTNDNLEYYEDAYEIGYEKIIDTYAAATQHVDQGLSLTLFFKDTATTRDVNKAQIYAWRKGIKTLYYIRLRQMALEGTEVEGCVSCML
Procedure, shortened: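 Competitive fluorescence polarization: compounds compete with a fluorescent probe carrying the R2 C-terminal sequence for binding to M. tuberculosis R1, and dissociation constants (KD2) are derived. Compound stocks are 5–25 mM in 100% DMSO.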

[2] = Inhibition of Mycobacterium tuberculosis ribonucleotide reductase by [3H]CDP assay
Procedure, shortened: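 CDP reduction is read as cpm. IC50 is the concentration giving a 50% cpm reduction, averaged from three separate experiments with standard deviation.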

Compound	Kd [1]	IC50 [2]
O=C(O)C[C@H](NC(=O)OCC1c2ccccc2-c2ccccc21)C(=O)Nc1cccc2c1N[C@@H](Cc1c[nH]c3ccccc13)C(=O)N(CC(=O)N[C@@H](Cc1ccccc1)C(=O)O)C2	1.6 µM	–
CC(=O)N[C@@H](CC(=O)O)C(=O)Nc1cccc2c1N[C@@H](Cc1c[nH]c3ccccc13)C(=O)N(CC(=O)N[C@@H](Cc1ccccc1)C(=O)O)C2	> 150 µM	–
CC(=O)N[C@@H](CCC(=O)O)C(=O)N[C@@H](CC(=O)O)C(=O)N[C@@H](CC(=O)O)C(=O)Nc1cccc2c1N[C@@H](Cc1c[nH]c3ccccc13)C(=O)N(CC(=O)N[C@@H](Cc1ccccc1)C(=O)O)C2	81 µM	–
O=C(Nc1cccc2c1N[C@@H](Cc1c[nH]c3ccccc13)C(=O)N(CCO)C2)OCC1c2ccccc2-c2ccccc21	26 µM	171 µM
CC(=O)N[C@@H](CCC(=O)O)C(=O)N[C@@H](CC(=O)O)C(=O)N[C@@H](CC(=O)O)C(=O)N[C@@H](CC(=O)O)C(=O)Nc1cccc2c1N[C@@H](Cc1c[nH]c3ccccc13)C(=O)N(CC(=O)N[C@@H](Cc1ccccc1)C(=O)O)C2	27 µM	64 µM
O=C(O)CN1Cc2cccc(NC(=O)OCC3c4ccccc4-c4ccccc43)c2N[C@@H](Cc2c[nH]c3ccccc23)C1=O	8.1 µM	24 µM
Ac-EDDDWDF-OH	8.3 µM	20 µM
